Source: ChEMBL document CHEMBL3046176, “Synthesis, crystal structure, and biological activities of 2-cyanoacrylates containing furan or tetrahydrofuran moieties” (2007)

Assays:
Format in all cases: functional
[1] = tested on: Medicago sativa; assay: Herbicidal activity against Medicago sativa (alfalfa) assessed as herbicidal damage at 1.5 kg/ha measured after postemergence treatment; conditions: post-emergence
In short: (§1)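 Seeds were sown in 6 cm boxes of artificial mixed soil, covered with plastic film until emergence, and grown in a greenhouse. Sprays were applied right after sowing (preemergence) or after the first true leaf expanded (postemergence). Controls received the same amount of water/DMF/Tween 20. Above-ground fresh weight was taken 10 days after treatment, in triplicate, as % damage versus control.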

[2] = tested on: Cladosporium cucumerinum; assay: Antifungal activity against Cladosporium cucumerinum assessed as inhibition of mycelium growth at 50 mg/L at 26 degC measured after 72 hr
In short: (§2)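 Mycelium growth assay on agar. 1 mL test solution (50 mg/L) was poured into a 9 cm plate with 9 mL agar medium. Controls used sterile water in its place. A 4 mm plug from the margin of an actively growing colony was placed in the centre and incubated at 26 °C. Hyphal diameter was measured over 72 h, in triplicate. Inhibition % = (control diameter − treated diameter)/control diameter.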

[3] = tested on: Amaranthus retroflexus; assay: Herbicidal activity against Amaranthus retroflexus assessed as herbicidal damage at 1.5 kg/ha measured after postemergence treatment; conditions: post-emergence; in short: as §1
[4] = tested on: Cucumis sativus; assay: Plant growth regulatory activity in Cucumis sativus (cucumber) seed assessed as number of root at 10 mg/L at 26 degC measured after 5 days
In short: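 Cucumber seeds were incubated at 26 °C in the dark for 72 h, then 10 cotyledons were excised and treated. Incubation continued at 26 °C in the dark for 5 days. Roots were counted, with water-only controls, in triplicate.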

[5] = tested on: Digitaria sanguinalis; assay: Herbicidal activity against hairy crabgrass Digitaria sanguinalis (hairy crabgrass) assessed as herbicidal damage at 1.5 kg/ha measured after preemergence treatment; conditions: pre-emergence; in short: as §1
[6] = tested on: Alternaria solani; assay: Antifungal activity against Alternaria solani assessed as inhibition of mycelium growth at 50 mg/L at 26 degC measured after 72 hr; in short: as §2
[7] = tested on: Amaranthus retroflexus; assay: Herbicidal activity against Amaranthus retroflexus assessed as herbicidal damage at 1.5 kg/ha measured after preemergence treatment; conditions: pre-emergence; in short: as §1
[8] = tested on: Brassica napus; assay: Herbicidal activity against rape Brassica napus (oilseed rape) assessed as herbicidal damage at 1.5 kg/ha measured after preemergence treatment; conditions: pre-emergence; in short: as §1
[9] = tested on: Brassica napus; assay: Herbicidal activity against rape Brassica napus (oilseed rape) assessed as herbicidal damage at 1.5 kg/ha measured after postemergence treatment; conditions: post-emergence; in short: as §1
[10] = tested on: Botryosphaeria berengeriana; assay: Antifungal activity against Botryosphaeria berengeriana assessed as inhibition of mycelium growth at 50 mg/L at 26 degC measured after 72 hr; in short: as §2
[11] = tested on: Medicago sativa; assay: Herbicidal activity against Medicago sativa (alfalfa) assessed as herbicidal damage at 1.5 kg/ha measured after preemergence treatment; conditions: pre-emergence; in short: as §1
[12] = tested on: Tobacco mosaic virus; assay: Antiviral activity against Tobacco mosaic virus (TMV) inoculated in fresh tobacco leaf at 100 mg/L by half-leaf method
In short: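 Half-leaf method on tobacco leaves at the 5-6 growth stage. Leaves were inoculated with TMV by juice-leaf rubbing at 5.88 × 10-2 µg/mL and cut along the main vein. One half was immersed in test solution and the other in double distilled water for 20 min, then cultured at 25 °C for 72 h, in triplicate. Inhibition = 100(CK − A)/CK, from average lesion counts.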

[13] = tested on: Mycosphaerella arachidis; assay: Antifungal activity against Mycosphaerella arachidis assessed as inhibition of mycelium growth at 50 mg/L at 26 degC measured after 72 hr; in short: as §2
[14] = tested on: Fusarium graminearum; assay: Antifungal activity against Fusarium graminearum assessed as inhibition of mycelium growth at 50 mg/L at 26 degC measured after 72 hr
In short: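 Mycelium growth test on agar plates: 1 mL test solution (50 mg/L) mixed with 9 mL agar medium; sterile water in place of test solution for controls. 4 mm inocula cut from margins of actively growing colonies, placed at plate centre, incubated at 26 °C; mycelium diameter measured over 72 h. Inhibition % from mean hyphal diameter against control. Triplicate.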

[15] = tested on: Digitaria sanguinalis; assay: Herbicidal activity against hairy crabgrass Digitaria sanguinalis (hairy crabgrass) assessed as herbicidal damage at 1.5 kg/ha measured after postemergence treatment; conditions: post-emergence; in short: as §1

Compound | inhibition at 1500 g/ha [1] [%] | inhibition at 50 µg/mL [2] [%] | inhibition at 1500 g/ha [3] [%] | Activity [4] [%] | inhibition at 1500 g/ha [5] [%] | inhibition at 50 µg/mL [6] [%] | inhibition at 1500 g/ha [7] [%] | inhibition at 1500 g/ha [8] [%] | inhibition at 1500 g/ha [9] [%] | inhibition at 50 µg/mL [10] [%] | inhibition at 1500 g/ha [11] [%] | Activity [12] [%] | inhibition at 50 µg/mL [13] [%] | inhibition at 50 µg/mL [14] [%] | inhibition at 1500 g/ha [15] [%]
CCOCCOC(=O)/C(C#N)=C(/NCc1ccoc1)SC | 31.1 | 13.2 | 28.8 | 14.4 | 0 | 3.6 | 8.4 | 0 | 30.8 | 9.1 | 16.5 | 8 | 12.5 | 36.7 | 5.1
CCOCCOC(=O)/C(C#N)=C(/CC)NCc1ccco1 | 35.9 | 21.1 | 22.6 | 11.4 | 12.1 | 0 | 9.5 | 16.3 | 47.9 | 27.3 | 0 | 13.3 | 35.7 | 20 | 27.3
CCC/C(NCC1CCOC1)=C(\C#N)C(=O)OCCOCC (stereo not given) | 11.4 | 21.1 | 8.1 | 5.4 | 0 | 10.7 | 9.5 | 0 | 58.8 | 27.3 | 0 | 9.4 | 41.1 | 0 | 1
CCOCCOC(=O)/C(C#N)=C(\NCC1CCOC1)C(C)C (stereo not given) | 41.3 | 5.3 | 37.8 | 14.4 | 0 | 0 | 12.6 | 0 | 88.2 | 9.1 | 2.3 | 4.9 | 17.9 | 0 | 57.6
CCC/C(NCc1ccoc1)=C(\C#N)C(=O)OCCOCC | 31.1 | 21.1 | 14.3 | -6.6 | 35.7 | 25 | 0 | 0 | 25.2 | 31.8 | 4.5 | 0 | 12.5 | 16.7 | 0
CCOCCOC(=O)/C(C#N)=C(/C)NCC1CCCO1 (stereo not given) | 28.7 | 13.2 | 36.4 | -6.6 | 5.7 | 0 | 0 | 8.5 | 57.9 | 9.1 | 11.3 | 7.5 | 44.6 | 10 | 7.1
